Where a SMILES comes first, the peptide text is derived from it. [ ]: non-standard residue; d: D form. The star is where a group is joined. Propanoyl(3-(4-Cl-Ph)) = O=C(CCc1ccc(Cl)cc1)*; Desaminotyrosyl = O=C(CCc1ccc(O)cc1)*; X1 = O=C(Cc1ccc(O)cc1)*
species: Rattus norvegicus; assay: In vitro antagonistic potency against release of luteinizing hormone (LH) from cultured rat pituitary cells.; format: functional; conditions: Pituitary gland cell, read-out: pA2 (converted)
How it was run: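 Cultured rat pituitary cells, agonist-stimulated LH release. pA2 is the negative log of the antagonist concentration that makes a 2-fold higher agonist concentration necessary to release LH. Compounds tested as TFA salts.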

SMILES	Kb [nM]
CCNC(=O)[C@@H]1CCCN1C(=O)[C@H](CCCN=C(N)N)NC(=O)[C@H](CC(C)C)NC(=O)[C@@H](Cc1c[nH]c2ccccc12)NC(=O)[C@H](Cc1ccc(O)cc1)NC(=O)[C@H](CO)NC(=O)[C@@H](Cc1c[nH]c2ccccc12)NC(=O)CCc1ccc(F)cc1	0.0389
CCNC(=O)[C@@H]1CCCN1C(=O)[C@H](CCCN=C(N)N)NC(=O)[C@H](CC(C)C)NC(=O)[C@@H](Cc1ccc(O)cc1)NC(=O)[C@H](Cc1ccc(O)cc1)NC(=O)[C@H](CO)NC(=O)[C@@H](Cc1c[nH]c2ccccc12)NC(=O)CCc1ccc(F)cc1	0.0316
CCNC(=O)[C@@H]1CCCN1C(=O)[C@H](CCCN=C(N)N)NC(=O)[C@H](CC(C)C)NC(=O)[C@@H](Cc1c[nH]c2ccccc12)NC(=O)[C@H](Cc1ccc(O)cc1)NC(=O)[C@H](CO)NC(=O)[C@@H](Cc1c[nH]c2ccccc12)NC(=O)CCc1ccc(F)cc1F	0.0141
CCNC(=O)[C@@H]1CCCN1C(=O)[C@H](CCCN=C(N)N)NC(=O)[C@H](CC(C)C)NC(=O)[C@@H](Cc1c[nH]c2ccccc12)NC(=O)[C@H](Cc1ccc(O)cc1)NC(=O)[C@H](CO)NC(=O)[C@@H](Cc1ccc(O)cc1)NC(=O)CCc1ccc(F)cc1	0.219
CCNC(=O)[C@@H]1CCCN1C(=O)[C@H](CCCN=C(N)N)NC(=O)[C@H](CC(C)C)NC(=O)[C@@H](Cc1c[nH]c2ccccc12)NC(=O)[C@H](Cc1ccc(O)cc1)NC(=O)[C@H](CO)NC(=O)[C@H](Cc1c[nH]c2ccccc12)NC(=O)CCc1ccc(F)cc1	0.589
CCNC(=O)[C@@H]1CCCN1C(=O)[C@H](CCCCNC(C)C)NC(=O)[C@H](CC(C)C)NC(=O)[C@@H](CCCCNC(=O)c1cccnc1)NC(=O)[C@H](Cc1ccc(O)cc1)N(C)C(=O)[C@H](CO)NC(=O)[C@@H](Cc1cccc2ccccc12)NC(=O)CCc1ccc(F)cc1	0.00372
CCNC(=O)[C@@H]1CCCN1C(=O)[C@H](CCCN=C(N)N)NC(=O)[C@H](CC(C)C)NC(=O)[C@@H](Cc1c[nH]c2ccccc12)NC(=O)[C@H](Cc1ccc(O)cc1)NC(=O)[C@@H]1CCCN1C(=O)[C@@H](Cc1c[nH]c2ccccc12)NC(=O)CCc1ccc(F)cc1	21.4
CCNC(=O)[C@@H]1CCCN1C(=O)[C@H](CCCN=C(N)N)NC(=O)[C@H](CC(C)C)NC(=O)[C@@H](Cc1c[nH]c2ccccc12)NC(=O)[C@H](Cc1ccc(O)cc1)N(C)C(=O)[C@H](CO)NC(=O)[C@@H](Cc1c[nH]c2ccccc12)NC(=O)CCc1ccc(F)cc1	0.00708
CCNC(=O)[C@@H]1CCCN1C(=O)[C@H](CCCN=C(N)N)NC(=O)[C@H](CC(C)C)NC(=O)[C@@H](Cc1c[nH]c2ccccc12)NC(=O)[C@H](Cc1ccc(O)cc1)NC(=O)[C@H](CO)NC(=O)[C@H](Cc1c[nH]c2ccccc12)NC(=O)CCc1ccc(O)cc1 (Desaminotyrosyl-WSY[dW]LRP-NHEt)	15.5
CCNC(=O)[C@@H]1CCCN1C(=O)[C@H](CCCN=C(N)N)NC(=O)[C@H](CC(C)C)NC(=O)[C@@H](Cc1c[nH]c2ccccc12)NC(=O)[C@H](Cc1ccc(O)cc1)NC(=O)[C@H](CO)NC(=O)[C@H](Cc1c[nH]c2ccccc12)NC(=O)Cc1ccc(O)cc1 (X1-WSY[dW]LRP-NHEt)	44.7
CCNC(=O)[C@@H]1CCCN1C(=O)[C@H](CCCN=C(N)N)NC(=O)[C@H](CC(C)C)NC(=O)[C@@H](Cc1c[nH]c2ccccc12)NC(=O)[C@H](Cc1ccc(O)cc1)NC(=O)[C@H](CO)NC(=O)[C@H](Cc1ccc(O)cc1)NC(=O)CCc1ccc(Cl)cc1 ({Propanoyl(3-(4-Cl-Ph))}-YSY[dW]LRP-NHEt)	0.851
CCNC(=O)[C@@H]1CCCN1C(=O)[C@H](CCCN=C(N)N)NC(=O)[C@H](CC(C)C)NC(=O)[C@@H](Cc1c[nH]c2ccccc12)NC(=O)[C@H](Cc1ccc(O)cc1)NC(=O)[C@H](CO)NC(=O)[C@@H](Cc1ccc(O)cc1)NC(=O)CCc1ccc(Cl)cc1 ({Propanoyl(3-(4-Cl-Ph))}-[dY]SY[dW]LRP-NHEt)	0.0832

Reference: ChEMBL document CHEMBL1127659, “In vitro and in vivo activities of reduced-size antagonists of luteinizing hormone-releasing hormone” (J Med Chem, 1994)
